According to ChEMBL document CHEMBL3352504, “New series of monoamidoxime derivatives displaying versatile antiparasitic activity” (Eur J Med Chem, 2014):

Legend:
[1] = Selectivity index, ratio of CC50 for human HepG2 cells to IC50 for chloroquine, pyrimethamine and proguanil-resistant Plasmodium falciparum K1; assay type: functional
Outline: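 SI = HepG2 CC50 / PfK1 IC50. CC50 was from an MTT assay on human HepG2 cells, and IC50 from the SYBR Green I fluorescence assay on P. falciparum K1. Each assay was three independent experiments in duplicate.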

[2] = Selectivity index, ratio of CC50 for mouse J774A1 cells to IC50 for Leishmania donovani MHOM/IN/00/DEVI promastigotes; assay type: functional, J774.A1
Outline: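 SI was calculated as J774A.1 macrophage CC50 (MTT) divided by L. donovani promastigote IC50. Both inputs were means of three independent experiments run in duplicate.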

[3] = tested on: Plasmodium falciparum; assay: Antiplasmodial activity against chloroquine, pyrimethamine and proguanil-resistant Plasmodium falciparum K1 infected in human erythrocytes assessed as reduction in Parasitemia incubated for 72 hrs by SYBR Green I fluorescence-based method; assay type: functional, organism-based; conditions: K1, 72 h
Outline: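 Multidrug-resistant P. falciparum K1 was tested in vitro with a SYBR Green I fluorescence-based read-out. IC50 was calculated from three independent experiments, each run in duplicate, and reported as mean ± SD.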

[4] = Cytotoxicity against human HepG2 cells incubated for 72 hrs by MTT assay; assay type: cell-based
Outline: (§1)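 Cytotoxicity was measured by MTT in mouse J774A.1 macrophages and human HepG2 hepatocyte-derived cells, with doxorubicin as the cytotoxic reference. The 50% cytotoxic concentration (CC50) came from three independent experiments in duplicate, reported as mean ± SD.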

[5] = tested on: Leishmania donovani; assay: Antileishmanial activity Leishmania donovani MHOM/IN/00/DEVI promastigotes incubated for 72 hrs by MTT assay; assay type: functional, organism-based
Outline: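 Promastigotes of strain MHOM/IN/00/DEVI were exposed to compounds alongside amphotericin B and pentamidine reference drugs under identical conditions. IC50 was determined from three independent experiments, each run in duplicate, and reported as mean ± SD.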

[6] = Cytotoxicity against mouse J774A1 cells incubated for 72 hrs by MTT assay; assay type: cell-based, J774.A1; outline: as §1

Row | Compound | Ratio CC50/IC50 [1] | Ratio CC50/IC50 [2] | IC50 [3] [µM] | CC50 at 72 h [4] [µM] | IC50 [5] [µM] | CC50 at 72 h [6] [µM]
1 | CC1(Cc2ccccc2)CC(S(=O)(=O)c2ccccc2F)=C(c2ccc(/C(N)=N\O)cc2)O1 (configuration not stated) | <6.2 | 3.2 | > 10 | 61.7 | 9.16 | 29.1
2 | CC1(Cc2ccccc2)CC(S(=O)(=O)c2cccc(F)c2)=C(c2ccc(/C(N)=N\O)cc2)O1 (configuration not stated) | 8.3 | 2.2 | 7.16 | 59.6 | 13.1 | 28.3
3 | CC1(Cc2ccccc2)CC(S(=O)(=O)c2ccccc2C(F)(F)F)=C(c2ccc(/C(N)=N\O)cc2)O1 (configuration not stated) | <5.7 | 1.5 | > 10 | 57.5 | 15.5 | 23.5
4 | CC1(Cc2ccccc2)CC(S(=O)(=O)c2cccc(C(F)(F)F)c2)=C(c2ccc(/C(N)=N\O)cc2)O1 (configuration not stated) | 5.1 | 1.2 | 6.54 | 33.4 | 11.9 | 14.5
5 | CC1(Cc2ccccc2)CC(S(=O)(=O)c2c(F)cccc2F)=C(c2ccc(/C(N)=N\O)cc2)O1 (configuration not stated) | 33.2 | 1.2 | 2.76 | 91.4 | 22.1 | 27
6 | CC1(Cc2ccccc2)CC(S(=O)(=O)c2ccc(F)cc2F)=C(c2ccc(/C(N)=N\O)cc2)O1 (configuration not stated) | 11 | 1.3 | 8.21 | 90.6 | 32.5 | 41.5
7 | N/C(=N/O)c1ccc(C2=C(S(=O)(=O)c3ccc(F)cc3)CC(c3ccccc3)(c3ccccc3)O2)cc1 | 4.9 | 0.7 | 3.9 | 19.2 | 15.7 | 10.2
8 | CC1(c2ccccc2)CC(S(=O)(=O)c2ccc(F)cc2)=C(c2ccc(/C(N)=N\O)cc2)O1 (configuration not stated) | <6.8 | <0.6 | > 10 | 68.3 | > 50 | 29.7
9 | COc1ccc(C2(c3ccccc3)CC(S(=O)(=O)c3ccc(F)cc3)=C(c3ccc(/C(N)=N\O)cc3)O2)cc1 (configuration not stated) | 7 | <0.2 | 4.17 | 29.4 | > 50 | 11.3
10 | CC1(c2ccc(Br)cc2)CC(S(=O)(=O)c2ccc(F)cc2)=C(c2ccc(/C(N)=N\O)cc2)O1 (configuration not stated) | <1.9 | 1 | > 10 | 19.2 | 10.8 | 10.5
11 | CCC1(c2ccccc2OC)CC(S(=O)(=O)c2ccc(F)cc2)=C(c2ccc(/C(N)=N\O)cc2)O1 (configuration not stated) | 3.4 | 0.8 | 7.88 | 27 | 12.4 | 9.88
12 | Cc1ccc(-c2ccc(C3(C)CC(S(=O)(=O)c4ccc(F)cc4)=C(c4ccc(/C(N)=N\O)cc4)O3)cc2)cc1 (configuration not stated) | <1.4 | 0.7 | > 10 | 13.7 | 11.8 | 7.91
13 | CC1(c2ccc(Cl)cc2)CC(S(=O)(=O)c2ccc(F)cc2)=C(c2ccc(/C(N)=N\O)cc2)O1 (configuration not stated) | <6.1 | 0.7 | > 10 | 61.4 | 48.4 | 31.5
14 | CC1(c2ccc(-c3ccc(/C(N)=N\O)cc3)cc2)CC(S(=O)(=O)c2ccc(F)cc2)=C(c2ccc(/C(N)=N\O)cc2)O1 (configuration not stated) | 3.1 | <0.08 | 4.93 | 15.3 | > 50 | 3.94
15 | CC1(c2ccc(-c3ccco3)cc2)CC(S(=O)(=O)c2ccc(F)cc2)=C(c2ccc(/C(N)=N\O)cc2)O1 (configuration not stated) | <0.7 | <0.2 | > 10 | 7.01 | > 25 | 4.56
16 | CC1(c2ccc(-c3cccc([N+](=O)[O-])c3)cc2)CC(S(=O)(=O)c2ccc(F)cc2)=C(c2ccc(/C(N)=N\O)cc2)O1 (configuration not stated) | >8.6 | 0.8 | 5.82 | > 50 | 14.1 | 11.1
17 | CC1(c2ccc(-c3ccncc3)cc2)CC(S(=O)(=O)c2ccc(F)cc2)=C(c2ccc(/C(N)=N\O)cc2)O1 (configuration not stated) | 9.5 | 0.2 | 3.2 | 30.3 | 28 | 6.75
18 | CC1(c2ccc(-c3ccccc3C#N)cc2)CC(S(=O)(=O)c2ccc(F)cc2)=C(c2ccc(/C(N)=N\O)cc2)O1 (configuration not stated) | <5.8 | 0.4 | > 10 | 58.3 | 21 | 9.29
19 | CC1(c2ccc(-c3cccc(/C(N)=N\O)c3)cc2)CC(S(=O)(=O)c2ccc(F)cc2)=C(c2ccc(/C(N)=N\O)cc2)O1 (configuration not stated) | 4.4 | <0.2 | 4.34 | 19 | > 50 | 11
20 | COc1cc(-c2ccc(C3(C)CC(S(=O)(=O)c4ccc(F)cc4)=C(c4ccc(/C(N)=N\O)cc4)O3)cc2)cc(OC)c1OC (configuration not stated) | >9.9 | <0.2 | 5.03 | > 50 | > 25 | 5.22
21 | C[C@@H]1[C@H](O)[C@@H](C)/C=C/C=C/C=C/C=C/C=C/C=C/C=C/[C@H](O[C@@H]2O[C@H](C)[C@@H](O)[C@H](N)[C@@H]2O)C[C@@H]2O[C@](O)(C[C@@H](O)C[C@@H](O)[C@H](O)CC[C@@H](O)C[C@@H](O)CC(=O)O[C@H]1C)C[C@H](O)[C@H]2C(=O)O [AMPHOTERICIN B] | – | 47.1 | – | – | 0.15 | 6.91
22 | COc1cccc2c1C(=O)c1c(O)c3c(c(O)c1C2=O)C[C@@](O)(C(=O)CO)C[C@@H]3O[C@H]1C[C@H](N)[C@H](O)[C@H](C)O1 [DOXORUBICIN] | – | – | – | 0.02 | – | 0.01
23 | C[C@H]1c2cccc(O)c2C(=O)C2=C(O)[C@]3(O)C(=O)C(C(N)=O)=C(O)[C@@H](N(C)C)[C@@H]3[C@@H](O)[C@@H]21.O [DOXYCYCLINE] | 4 | – | – | – | – | –
24 | N=C(N)c1ccc(OCCCCCOc2ccc(C(=N)N)cc2)cc1 [PENTAMIDINE] | – | 0.1 | – | – | – | –
